High-throughput results: PubChem BioAssay, several laboratories
In the library only some 2.1% were active in any assay of this set; here they are far more common.
bCat nuc transl: modulators of beta-catenin nuclear translocation. nuclear translocation activity, % at 5 µM. HeLa beta-catenin nuclear translocation, immunofluorescence imaging. 190,000 tested, 0.3% active;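 active = nuclear translocation activity above 50% at 5 µM, with a well cell count of 50 or more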;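 also: per-cell ratio of nuclear to cytoplasmic median beta-catenin stain intensity; plate controls were DMSO negative control for no effect and GSK-3 inhibitor IX positive control for full effect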
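Test system: HeLa cells, endogenous beta-catenin; Compound: single 5 µM dose plus 0.02–20 µM confirmation series; Times: compound exposure 24 h at 37°C; Signal: fluorescence imaging of beta-catenin antibody stain plus DAPI; Read-out: % activation, nuclear-to-cytoplasmic median beta-catenin signal ratio per cell.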
Ba/F3 V617F tox: loss of viability in JAK2V617F-driven Ba/F3 cells; Ba/F3 EpoR-JAK2V617F viability, ATP luminescence; inhibition, % at 5.6 µM; 220,000 tested, 1.1% active;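 active = inhibition above the campaign mean plus 3 SD over all tested compounds, cut at about 24% in these data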;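 also: cytokine-independent growth of Ba/F3 cells driven by EpoR plus mutant JAK2; 0% = DMSO-treated cells and 100% = JAK inhibitor I control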
IEC-6 tox-1: IEC-6 cytotoxicity, counter-screen for KLF5 inhibitors; 290,000 tested, 0.78% active; luminescence viability; inhibition, % at 5 µM;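 also: 0% = plate median of test compound wells and 100% = cytotoxic reference compound wells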
BaF3 tox: parental Ba/F3 viability inhibition as JAK2V617F counter-screen; 220,000 tested, 1.1% active; inhibition, % at 5.6 µM; CellTiter-Glo ATP luminescence;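 active = inhibition above a per-campaign cutoff, the mean inhibition of all tested compounds plus 3 SD, cut at about 27% in these data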;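 also: 0% = DMSO wells and 100% = JAK Inhibitor I control wells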
MT stabilize HCS: stabilizes microtubules in HeLa cells | 200,000 tested, 0.83% active | % tubulin-high responders, % at 10 µM | HeLa tubulin immunostaining HCS, 24 h; share of cells brighter than vehicle mean+2SD;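 active = plate Z-score above 3 for both tubulin-high and condensed-nucleus cell shares, with cell loss under 80%, at 10 µM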;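 also: anti alpha tubulin signal scored within the nucleus-defined area of each cell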
KLF5 inhibitor: suppresses KLF5 promoter-driven expression; AID 1700; inhibition, % at 5 µM; DLD-1 KLF5 promoter-luciferase reporter, luminescence; 290,000 tested, 0.23% active;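 active = inhibition above a per-plate limit of that plate's mean compound inhibition plus 3 SD, cut at about 60% in these data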;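 also: 0% = DMSO wells and 100% = LY294002 at 200 µM; higher means less KLF5 promoter-driven luciferase light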
KLF5 inh confirm: KLF5 inhibition, confirmation assay; 610 tested, 79% active; inhibition, % at 4 µM; shares compounds with KLF5 inhibitor; DLD-1 KLF5 promoter firefly luciferase reporter, luminescence;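 active = inhibition above a set limit taken from the earlier primary screen, cut at about 63% in these data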;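 also: 0% = DMSO wells and 100% = LY294002 at 200 µM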
IEC-6 tox-2: counter-screen for KLF5 inhibitors: cytotoxicity in rat IEC-6 cells; shares compounds with KLF5 inhibitor; IEC-6 rat intestinal cells, viability luminescence; inhibition, % at 4 µM; 610 tested, 56% active; in the data active = inhibition above about 23%;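 also: cells exposed to compounds for 48 hours before viability read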
IEC-6 cytotox cf: confirmation of cytotoxic compounds in rat IEC-6 intestinal epithelial cells; inhibition, % at 5 µM; 1,900 tested, 63% active; shares compounds with IEC-6 tox-1; IEC-6 rat intestinal epithelial viability, luminescence;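 also: 0% = vehicle and 100% = reference cytotoxic drug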
Starred values were filed as active, the others as inactive; . = no result given. Rule as the data show it, unless noted: active = inhibition above about 22%; inactive = the rest.

SMILES	bCat nuc transl	Ba/F3 V617F tox	IEC-6 tox-1	BaF3 tox	MT stabilize HCS	KLF5 inhibitor	KLF5 inh confirm	IEC-6 tox-2	IEC-6 cytotox cf
CCCc1nnc(NC(=O)CCC(=O)N2CCCCC2CC)s1 (configuration not stated)	-6	1	5	11	3	-22	.	.	.
CCCCCOC(=O)c1[nH]c2c(c1C)C(=O)CC(c1ccco1)C2 (configuration not stated)	59*	95*	94*	95*	10	79*	88*	77*	79*
CC(=O)Nc1cccc(NC(=O)C2CC(=O)N(C3CCCCC3)C2)c1 (configuration not stated)	.	.	-1	.	.	-12	.	.	.
COc1ccccc1C(=O)Nc1nc2ccccc2[nH]1	.	.	80*	.	.	101*	105*	58*	69*
CCOc1ccc(S(=O)(=O)Nc2cc(OC)ccc2OC)cc1	52*	80*	90*	80*	11	73*	83*	59*	62*
CCCCCC(=O)N[C@@H](c1ccccc1)[C@@H](O)C(=O)O[C@H]1C[C@@]2(O)[C@@H](OC(=O)c3ccccc3)C3[C@](C)(C(=O)[C@H](OC(C)=O)C(=C1C)C2(C)C)[C@@H](O)C[C@H]1OC[C@@]31OC(C)=O (some centres not stated)	.	.	96*	.	.	66*	84*	88*	86*
Cc1nn(-c2ccccc2)c(C)c1/C=N/NC(=O)c1cc(-c2ccccc2)n[nH]1	80*	71*	77*	78*	14*	63*	84*	65*	58*
Cc1ccc(NC(=O)Nc2ccc(F)cc2)cc1Cl	1	6	9	7	1	-106	.	.	.
Cn1c2c(c(=O)n(C)c1=O)C(C(F)(F)F)(C(F)(F)F)N=C(c1ccc(Cl)cc1)N2	2	95*	37*	86*	1	81*	84*	57*	92*
CCCNC(=O)c1ccc2snnc2c1	0	-2	-10	-1	3	-49	.	.	.
CCOC(=O)c1[nH]c(C)c(C(=O)Nc2ccc(F)cc2)c1C	.	-6	1	-1	3	-43	.	.	.
CCN(c1cccc(C)c1)S(=O)(=O)c1ccc(-c2cc(C)no2)s1	.	.	67*	.	.	72*	59	37*	37*
Cc1cccc(N2CCN(C(=O)c3c(-c4ccccc4Cl)noc3C)CC2)c1C	.	.	73*	.	.	77*	76*	56*	55*
Cc1noc(C)c1COC(=O)C1CCN(C(=O)c2ccc(Cl)cc2)CC1	-1	1	0	3	3	-24	.	.	.
CCN(CC)C(=O)Nc1ccc(Br)cc1	-2	1	0	8	4	0	.	.	.
Cc1cc(C(=O)c2ccc(C(C)(C)C)cc2)c(NC(=O)CCl)s1	0	0	3	4	3	-2	.	.	.
COc1ccc(C2C(O)C(c3c[nH]c4ccccc34)=NN2C(=O)CCl)cc1 (configuration not stated)	.	.	102*	.	.	102*	99*	101*	100*
CN(C)c1ccc(NC(=O)CSc2nc3ccccc3c(=O)n2C2CCCCC2)cc1	-3	1	2	6	3	-4	.	.	.
COCCOC(=O)c1[nH]c2c(c1C)C(=O)CC(c1cccs1)C2 (configuration not stated)	21	74*	79*	75*	23*	71*	73*	59*	55*
Cc1ccc(/C=N/NC(=O)c2ccncc2)s1	-1	-1	0	-1	.	-16	.	.	.
N#Cc1ccc(-c2cccs2)nc1SCc1cccnc1	135*	73*	79*	69*	.	62*	75*	64*	64*
Cc1ccc2nc(/C(C#N)=C\c3ccc([N+](=O)[O-])o3)[nH]c2c1	.	9	1	-2	62	1	.	.	.
NS(=O)(=O)c1ccc(NC(=S)Nc2cc(Cl)c(Cl)cc2Cl)cc1	0	-1	-2	4	4	1	.	.	.
